Activity calls are given as the source filed them. No cut-off for these calls is given here.
What was measured:
[1] = Hemolytic activity in sheep RBC after 1 hr; assay type: ADME, cell-based, Ovis aries, Erythrocyte; details: sheep red blood cells (erythrocytes)
In short: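 Sheep RBCs suspended at 5% in PBS; 150 µL added to 50 µL compound dilutions (5120 to 10 µg/mL series). Incubated 1 h at 37 °C, then centrifuged; supernatant absorbance read at 540 nm. Lysis (%) = (A−A0)/(Atotal−A0)×100, with untreated 5% RBC as A0 and 0.1% Triton X-100 as total.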

[2] = system: Enterobacteriaceae; assay: Antibacterial activity against NDM-1-producing Enterobacteriaceae isolate N4 after 16 to 20 hrs by broth microdilution method; assay type: functional
In short: (§1)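 Broth microdilution per CLSI in cation-adjusted Mueller-Hinton broth; 4-6 h cultures (~10⁸ CFU/mL) diluted to ~10⁶ CFU/mL and mixed 1:1 with twofold dilutions of water-dissolved compound (256 to 0.5 µg/mL). Incubated 16-20 h at 37 °C; MIC read visually. Each concentration run in duplicate, whole experiment repeated at least twice. MRSA, KPC and NDM-1 strains were clinical isolates.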

[3] = system: Klebsiella pneumoniae; assay: Antibacterial activity against carbapenemase-producing Klebsiella pneumoniae isolate K10 after 16 to 20 hrs by broth microdilution method; assay type: functional; in short: as §1
[4] = system: Enterobacteriaceae; assay: Antibacterial activity against NDM-1-producing Enterobacteriaceae isolate N6 after 16 to 20 hrs by broth microdilution method; assay type: functional; in short: as §1
[5] = system: Enterobacteriaceae; assay: Antibacterial activity against NDM-1-producing Enterobacteriaceae isolate N10 after 16 to 20 hrs by broth microdilution method; assay type: functional; in short: as §1
[6] = system: Klebsiella pneumoniae; assay: Antibacterial activity against carbapenemase-producing Klebsiella pneumoniae isolate K3 after 16 to 20 hrs by broth microdilution method; assay type: functional; in short: as §1
[7] = system: Klebsiella pneumoniae; assay: Antibacterial activity against carbapenemase-producing Klebsiella pneumoniae isolate K7 after 16 to 20 hrs by broth microdilution method; assay type: functional; in short: as §1
[8] = system: Staphylococcus aureus; assay: Antibacterial activity against Staphylococcus aureus ATCC 29213 after 16 to 20 hrs by broth microdilution method; assay type: functional
In short: (§2)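 CLSI broth microdilution in cation-adjusted Mueller-Hinton broth. A 4-6 h culture was diluted to about 10⁶ CFU/mL and mixed 1:1 with twofold compound dilutions (256–0.5 µg/mL before mixing) prepared from aqueous stocks. Plates were incubated at 37 °C for 16-20 h. Each concentration was tested in duplicate, and the experiment was repeated at least twice.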

[9] = system: Enterobacteriaceae; assay: Antibacterial activity against NDM-1-producing Enterobacteriaceae isolate N9 after 16 to 20 hrs by broth microdilution method; assay type: functional; in short: as §1
[10] = system: Staphylococcus aureus; assay: Antibacterial activity against methicillin-resistant Staphylococcus aureus isolate M1 after 16 to 20 hrs by broth microdilution method; assay type: functional; in short: as §2
[11] = system: Staphylococcus aureus; assay: Antibacterial activity against methicillin-resistant Staphylococcus aureus isolate M9 after 16 to 20 hrs by broth microdilution method; assay type: functional; in short: as §2
[12] = system: Staphylococcus aureus; assay: Antibacterial activity against methicillin-resistant Staphylococcus aureus isolate M4 after 16 to 20 hrs by broth microdilution method; assay type: functional; in short: as §2
[13] = system: Klebsiella pneumoniae; assay: Antibacterial activity against carbapenemase-producing Klebsiella pneumoniae isolate K1 after 16 to 20 hrs by broth microdilution method; assay type: functional; in short: as §1
[14] = system: Enterococcus faecalis; assay: Antibacterial activity against Enterococcus faecalis after 16 to 20 hrs by broth microdilution method; assay type: functional; in short: as §1
[15] = system: Staphylococcus aureus; assay: Antibacterial activity against methicillin-resistant Staphylococcus aureus isolate M7 after 16 to 20 hrs by broth microdilution method; assay type: functional; in short: as §2
[16] = system: Klebsiella pneumoniae; assay: Antibacterial activity against carbapenemase-producing Klebsiella pneumoniae isolate K8 after 16 to 20 hrs by broth microdilution method; assay type: functional; in short: as §1
[17] = system: Enterobacteriaceae; assay: Antibacterial activity against NDM-1-producing Enterobacteriaceae isolate N1 after 16 to 20 hrs by broth microdilution method; assay type: functional; in short: as §1
[18] = system: Klebsiella pneumoniae; assay: Antibacterial activity against carbapenemase-producing Klebsiella pneumoniae isolate K9 after 16 to 20 hrs by broth microdilution method; assay type: functional; in short: as §1
[19] = system: Staphylococcus aureus; assay: Antibacterial activity against methicillin-resistant Staphylococcus aureus isolate M5 after 16 to 20 hrs by broth microdilution method; assay type: functional; in short: as §2
[20] = system: Klebsiella pneumoniae; assay: Antibacterial activity against carbapenemase-producing Klebsiella pneumoniae after 16 to 20 hrs by broth microdilution method; assay type: functional; in short: as §1
[21] = system: Staphylococcus aureus; assay: Antibacterial activity against methicillin-resistant Staphylococcus aureus isolate M8 after 16 to 20 hrs by broth microdilution method; assay type: functional; in short: as §2
[22] = system: Salmonella enterica; assay: Antibacterial activity against Salmonella enterica after 16 to 20 hrs by broth microdilution method; assay type: functional; in short: as §1
[23] = system: Escherichia coli; assay: Induction of inner membrane permeabilization in Escherichia coli ATCC 25922 at 20 ug/ml measured every 2 mins for 12 mins by propidium iodide staining based fluorescence assay; assay type: functional, organism-based
In short: (§3)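 Mid-log cells (~10^8 CFU/mL) pre-incubated with propidium iodide (10 µM, 50 µL), 30 min for S. aureus and 40 min for E. coli. Fluorescence (ex 535/em 617 nm) read for 8 min, then compound added to 20 µg/mL final and monitored every 2 min for 12 min. Water-treated control.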

[24] = system: Enterobacteriaceae; assay: Antibacterial activity against NDM-1-producing Enterobacteriaceae isolate N2 after 16 to 20 hrs by broth microdilution method; assay type: functional; in short: as §1
[25] = system: Enterobacteriaceae; assay: Antibacterial activity against NDM-1-producing Enterobacteriaceae after 16 to 20 hrs by broth microdilution method; assay type: functional; in short: as §1
[26] = system: Staphylococcus aureus; assay: Induction of cytoplasmic membrane depolarization in Staphylococcus aureus ATCC 29213 at 20 ug/ml measured every 2 mins for 12 mins by diSC35 staining based fluorescence assay; assay type: functional, organism-based
In short: (§4)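 Mid-log cells (4–6 h) pelleted, washed and resuspended (~10^8 CFU/mL) in PBS for S. aureus, or in 5 mM HEPES, 5 mM glucose and 100 mM KCl (1:1:1) for E. coli. Preloaded with diSC35 (10 µM, 50 µL), 30 min for S. aureus and 40 min plus EDTA (200 µM, 50 µL) for E. coli. Baseline read 8 min (ex 622/em 670 nm), then compound added to 20 µg/mL final and read every 2 min for 12 min. Water control.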

[27] = system: Enterobacteriaceae; assay: Antibacterial activity against NDM-1-producing Enterobacteriaceae isolate N8 after 16 to 20 hrs by broth microdilution method; assay type: functional; in short: as §1
[28] = system: Staphylococcus aureus; assay: Antibacterial activity against methicillin-resistant Staphylococcus aureus isolate M6 after 16 to 20 hrs by broth microdilution method; assay type: functional; in short: as §2
[29] = system: Staphylococcus aureus; assay: Induction of inner membrane permeabilization in Staphylococcus aureus ATCC 29213 at 20 ug/ml measured every 2 mins for 12 mins by propidium iodide staining based fluorescence assay; assay type: functional, organism-based; in short: as §3
[30] = system: Staphylococcus aureus; assay: Antibacterial activity against methicillin-resistant Staphylococcus aureus isolate M3 after 16 to 20 hrs by broth microdilution method; assay type: functional; in short: as §2
[31] = system: Klebsiella pneumoniae; assay: Antibacterial activity against carbapenemase-producing Klebsiella pneumoniae isolate K2 after 16 to 20 hrs by broth microdilution method; assay type: functional; in short: as §1
[32] = system: Enterobacteriaceae; assay: Antibacterial activity against NDM-1-producing Enterobacteriaceae isolate N7 after 16 to 20 hrs by broth microdilution method; assay type: functional; in short: as §1
[33] = system: Staphylococcus aureus; assay: Antibacterial activity against methicillin-resistant Staphylococcus aureus isolate M10 after 16 to 20 hrs by broth microdilution method; assay type: functional; in short: as §2
[34] = system: Klebsiella pneumoniae; assay: Antibacterial activity against carbapenemase-producing Klebsiella pneumoniae isolate K6 after 16 to 20 hrs by broth microdilution method; assay type: functional; in short: as §1
[35] = system: Enterobacteriaceae; assay: Antibacterial activity against NDM-1-producing Enterobacteriaceae isolate N3 after 16 to 20 hrs by broth microdilution method; assay type: functional; in short: as §1
[36] = system: Staphylococcus aureus; assay: Antibacterial activity against methicillin-resistant Staphylococcus aureus isolate M2 after 16 to 20 hrs by broth microdilution method; assay type: functional; in short: as §2
[37] = system: Enterobacteriaceae; assay: Antibacterial activity against NDM-1-producing Enterobacteriaceae isolate N5 after 16 to 20 hrs by broth microdilution method; assay type: functional; in short: as §1
[38] = system: Staphylococcus aureus; assay: Antibacterial activity against methicillin-resistant Staphylococcus aureus after 16 to 20 hrs by broth microdilution method; assay type: functional; in short: as §2
[39] = system: Klebsiella pneumoniae; assay: Antibacterial activity against carbapenemase-producing Klebsiella pneumoniae isolate K5 after 16 to 20 hrs by broth microdilution method; assay type: functional; in short: as §1
[40] = system: Escherichia coli; assay: Antibacterial activity against Escherichia coli ATCC 25922 after 16 to 20 hrs by broth microdilution method; assay type: functional; in short: as §1
[41] = system: Escherichia coli; assay: Induction of cytoplasmic membrane depolarization in Escherichia coli ATCC 25922 at 20 ug/ml measured every 2 mins for 12 mins by diSC35 staining based fluorescence assay; assay type: functional, organism-based; in short: as §4
[42] = system: Escherichia coli; assay: Induction of outer membrane permeabilization in Escherichia coli ATCC 25922 at 20 ug/ml measured every 2 mins for 12 mins by NPN staining based fluorescence assay; assay type: functional, organism-based
In short: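 Mid-log E. coli (~10^8 CFU/mL) in black plates pre-incubated about 40 min with NPN (10 µM, 50 µL). Baseline read 8 min (ex 350/em 420 nm), then compound added to 20 µg/mL final and fluorescence followed every 2 min for 12 min. Water-treated control.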

[43] = system: Klebsiella pneumoniae; assay: Antibacterial activity against carbapenemase-producing Klebsiella pneumoniae isolate K4 after 16 to 20 hrs by broth microdilution method; assay type: functional; in short: as §1

CCCCCCCCN(CCCCCCCC)C(=O)[C@@H](N)CO.Cl
HC50 at 1 h [1]: > 1000 µg/mL
MIC [2]: 16 µg/mL
MIC [3]: 32 µg/mL
MIC [4]: 16 µg/mL
MIC [5]: 32 µg/mL
MIC [6]: 32 µg/mL
MIC [7]: 32 µg/mL
MIC [8]: 4 µg/mL
MIC [9]: 32 µg/mL
MIC [10]: 4 µg/mL
MIC [11]: 4 µg/mL
MIC [12]: 4 µg/mL
MIC [13]: 32 µg/mL
MIC [14]: 2 µg/mL
MIC [15]: 2 µg/mL
MIC [16]: 32 µg/mL
MIC [17]: 32 µg/mL
MIC [18]: 32 µg/mL
MIC [19]: 4 µg/mL
MIC [20]: 32 µg/mL
MIC [21]: 4 µg/mL
MIC [22]: 8 µg/mL
Activity [23]: Active
MIC [24]: 32 µg/mL
MIC [25]: 16 µg/mL
Activity [26]: Active
MIC [27]: 32 µg/mL
MIC [28]: 4 µg/mL
Activity [29]: Active
MIC [30]: 4 µg/mL
MIC [31]: 32 µg/mL
MIC [32]: 32 µg/mL
MIC [33]: 2 µg/mL
MIC [34]: 32 µg/mL
MIC [35]: 16 µg/mL
MIC [36]: 4 µg/mL
MIC [37]: 16 µg/mL
MIC [38]: 2 µg/mL
MIC [39]: 32 µg/mL
MIC [40]: 8 µg/mL
Activity [41]: Active
Activity [42]: Active
MIC [43]: 32 µg/mL

CCCCCCCCN(CCCCCCCC)C(=O)[C@H](N)CO.Cl
HC50 at 1 h [1]: 367 µg/mL
MIC [2]: 16 µg/mL
MIC [3]: 32 µg/mL
MIC [4]: 16 µg/mL
MIC [5]: 16 µg/mL
MIC [6]: 32 µg/mL
MIC [7]: 32 µg/mL
MIC [8]: 4 µg/mL
MIC [9]: 16 µg/mL
MIC [10]: 4 µg/mL
MIC [11]: 4 µg/mL
MIC [12]: 4 µg/mL
MIC [13]: 32 µg/mL
MIC [14]: 4 µg/mL
MIC [15]: 4 µg/mL
MIC [16]: 32 µg/mL
MIC [17]: 32 µg/mL
MIC [18]: 32 µg/mL
MIC [19]: 4 µg/mL
MIC [20]: 32 µg/mL
MIC [21]: 4 µg/mL
MIC [22]: 8 µg/mL
Activity [23]: Active
MIC [24]: 16 µg/mL
MIC [25]: 16 µg/mL
Activity [26]: Active
MIC [27]: 32 µg/mL
MIC [28]: 4 µg/mL
Activity [29]: Active
MIC [30]: 4 µg/mL
MIC [31]: 32 µg/mL
MIC [32]: 32 µg/mL
MIC [33]: 4 µg/mL
MIC [34]: 32 µg/mL
MIC [35]: 16 µg/mL
MIC [36]: 4 µg/mL
MIC [37]: 16 µg/mL
MIC [38]: 4 µg/mL
MIC [39]: 32 µg/mL
MIC [40]: 8 µg/mL
Activity [41]: Active
Activity [42]: Active
MIC [43]: 32 µg/mL

From ChEMBL document CHEMBL4130549, “Synthesis and bioactivities study of new antibacterial peptide mimics: The dialkyl cationic amphiphiles” (Eur J Med Chem, 2018)
